Assays:
[1] = test system: Plasmodium falciparum; assay: Antimalarial activity against Plasmodium falciparum Dd2 infected in erythrocytes assessed as inhibition of [3H]hypoxanthine incorporation by microbeta liquid scintillation counter; type: functional, organism-based
How it was run: (§1)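 Growth inhibition was measured by a standard isotopic assay on cultured P. falciparum-infected erythrocytes, with results reported as IC50 values.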

[2] = test system: Plasmodium falciparum; assay: Antimalarial activity against Plasmodium falciparum 3D7 infected in erythrocytes assessed as inhibition of [3H]hypoxanthine incorporation by microbeta liquid scintillation counter; type: functional, organism-based; how it was run: as §1
[3] = molecular target: T1, Papain (Carica papaya, UniProt P00784); assay: Inhibition of Carica papaya papain by microtiter plate spectrofluorimetry
T1 sequence (P00784 whole entry): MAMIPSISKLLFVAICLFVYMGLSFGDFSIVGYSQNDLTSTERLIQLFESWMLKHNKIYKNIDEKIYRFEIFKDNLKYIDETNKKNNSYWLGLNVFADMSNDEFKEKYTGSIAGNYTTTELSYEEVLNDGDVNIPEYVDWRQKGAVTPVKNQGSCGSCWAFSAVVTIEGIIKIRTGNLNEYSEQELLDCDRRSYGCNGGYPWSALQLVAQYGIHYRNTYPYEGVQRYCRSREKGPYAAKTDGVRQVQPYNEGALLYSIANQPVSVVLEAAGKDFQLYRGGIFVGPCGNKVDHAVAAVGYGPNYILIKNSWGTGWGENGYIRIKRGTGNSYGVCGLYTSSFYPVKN

[4] = Inhibition of Plasmodium falciparum recombinant falcipain-2 by microtiter plate spectrofluorimetry
[5] = Inhibition of Plasmodium falciparum recombinant falcipain-3 by microtiter plate spectrofluorimetry

SMILES	IC50 [1] [µM]	IC50 [2] [µM]	Ki [3] [nM]	IC50 [4] [nM]	IC50 [5] [nM]
CCCCCN(C#N)N(C)C(=O)[C@H](Cc1ccccc1)NC(=O)OCc1ccccc1	2.1	2.9	10	310	110
C[C@@H](C#N)NC(=O)[C@H](Cc1ccccc1)NC(=O)OCc1ccccc1	> 25	> 25	2200	28000	16000
C[C@@H](C#N)N(C)C(=O)[C@H](Cc1ccccc1)NC(=O)OCc1ccccc1	> 25	> 25	750000	> 50000	> 50000
CN(C(=O)[C@H](Cc1ccccc1)NC(=O)OCc1ccccc1)N(C#N)Cc1ccccc1	7.5	7.1	42	1000	1600
CN(C(=O)[C@H](Cc1ccccc1)NC(=O)OCc1ccccc1)N(C#N)CCc1ccccc1	3.6	5.3	6.3	430	300
CN(C#N)N(C)C(=O)[C@H](Cc1ccccc1)NC(=O)OCc1ccccc1	15	9.8	3.9	570	18000
CC(C)C[C@H](NC(=O)OCc1ccccc1)C(=O)N(C)N(C)C#N	18	16	8.2	59	1900
